According to ChEMBL document CHEMBL1153733, “Imidazole derivatives as possible microbicides with dual protection” (Eur J Med Chem, 2010):
Values after ≈ are worked out from the molar mass of the structure shown.

The molecules below were run on Spermatozoa (assay: Sperimcidal activity against human spermatozoa assessed as sperm motility at 1 % drug solution%). Settings: not given.
Format: functional
In short: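 Drop of sperm–compound mixture placed on slide under cover glass, examined by phase contrast microscopy in five fields; percentage of motile spermatozoa scored visually within 30–40 s. N-9 as reference control; some compounds tested as D-(-)-tartrate salts.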

| Structure (SMILES) | Activity [%] |
| --- | --- |
| CS(=O)(=O)[O-].Cc1ncc([N+](=O)[O-])n1CC[n+]1ccccc1 | 85.09 |
| Cc1ncc([N+](=O)[O-])n1CCn1ccnc1 | 92.36 |
| C=CC(=O)OCCn1c([N+](=O)[O-])cnc1C | 70.59 |
| Cc1ncc([N+](=O)[O-])n1CCOC(=O)CCn1nnc2ccccc21 | 95.734 |
| Cc1ncc([N+](=O)[O-])n1CCOC(=O)CCn1cncn1 | 100 |
| Cc1ncc([N+](=O)[O-])n1CCSC(=S)N1CCN(c2ncccn2)CC1 | 94.12 |
| Cc1ncc([N+](=O)[O-])n1CCCl | 58.82 |
| CC(=O)OCCn1c([N+](=O)[O-])cnc1C | 82.35 |

The molecules below were run on Candida albicans (assay: Antifungal activity against Candida albicans after 48 hrs by broth microdilution technique). Settings: not given.
Format: functional
In short: (§1)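 Broth microdilution MIC per NCCLS guidelines in RPMI 1640 buffered with MOPS; starting inoculum of test culture 1–5 × 10³ CFU/mL.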

| Structure (SMILES) | MIC [µg/mL] |
| --- | --- |
| CS(=O)(=O)[O-].Cc1ncc([N+](=O)[O-])n1CC[n+]1ccccc1 | > 50 |
| Cc1ncc([N+](=O)[O-])n1CCn1ccnc1 | 25 (≈ 113 µM) |
| C=CC(=O)OCCn1c([N+](=O)[O-])cnc1C | > 50 |
| Cc1ncc([N+](=O)[O-])n1CCOC(=O)CCn1nnc2ccccc21 | > 50 |
| Cc1ncc([N+](=O)[O-])n1CCOC(=O)CCn1cncn1 | > 50 |
| Cc1ncc([N+](=O)[O-])n1CCSC(=S)N1CCN(c2ncccn2)CC1 | > 50 |
| Cc1ncc([N+](=O)[O-])n1CCCl | > 50 |
| CC(=O)OCCn1c([N+](=O)[O-])cnc1C | > 50 |

These molecules were tested on Cryptococcus neoformans (assay: Antifungal activity against Cryptococcus neoformans after 48 hrs by broth microdilution technique). Settings: not given.
Format: functional
In short: as §1

| Structure (SMILES) | MIC [µg/mL] |
| --- | --- |
| CS(=O)(=O)[O-].Cc1ncc([N+](=O)[O-])n1CC[n+]1ccccc1 | > 50 |
| Cc1ncc([N+](=O)[O-])n1CCn1ccnc1 | > 50 |
| C=CC(=O)OCCn1c([N+](=O)[O-])cnc1C | 50 (≈ 222 µM) |
| Cc1ncc([N+](=O)[O-])n1CCOC(=O)CCn1nnc2ccccc21 | > 50 |
| Cc1ncc([N+](=O)[O-])n1CCOC(=O)CCn1cncn1 | > 50 |
| Cc1ncc([N+](=O)[O-])n1CCSC(=S)N1CCN(c2ncccn2)CC1 | > 50 |
| Cc1ncc([N+](=O)[O-])n1CCCl | 50 (≈ 264 µM) |
| CC(=O)OCCn1c([N+](=O)[O-])cnc1C | > 50 |

What follows are molecules tested on Candida parapsilosis (assay: Antifungal activity against Candida parapsilosis after 48 hrs by broth microdilution technique). Settings: Lodderomyces parapsilosis.
Format: functional
In short: as §1

| Structure (SMILES) | MIC [µg/mL] |
| --- | --- |
| CS(=O)(=O)[O-].Cc1ncc([N+](=O)[O-])n1CC[n+]1ccccc1 | > 50 |
| Cc1ncc([N+](=O)[O-])n1CCn1ccnc1 | > 50 |
| C=CC(=O)OCCn1c([N+](=O)[O-])cnc1C | > 50 |
| Cc1ncc([N+](=O)[O-])n1CCOC(=O)CCn1nnc2ccccc21 | > 50 |
| Cc1ncc([N+](=O)[O-])n1CCOC(=O)CCn1cncn1 | > 50 |
| Cc1ncc([N+](=O)[O-])n1CCSC(=S)N1CCN(c2ncccn2)CC1 | > 50 |
| Cc1ncc([N+](=O)[O-])n1CCCl | > 50 |
| CC(=O)OCCn1c([N+](=O)[O-])cnc1C | > 50 |

The molecules below were run on Aspergillus fumigatus (assay: Antifungal activity against Aspergillus fumigatus after 48 hrs by broth microdilution technique). Settings: not given.
Format: functional
In short: as §1

| Structure (SMILES) | MIC [µg/mL] |
| --- | --- |
| CS(=O)(=O)[O-].Cc1ncc([N+](=O)[O-])n1CC[n+]1ccccc1 | > 50 |
| Cc1ncc([N+](=O)[O-])n1CCn1ccnc1 | > 50 |
| C=CC(=O)OCCn1c([N+](=O)[O-])cnc1C | > 50 |
| Cc1ncc([N+](=O)[O-])n1CCOC(=O)CCn1nnc2ccccc21 | > 50 |
| Cc1ncc([N+](=O)[O-])n1CCOC(=O)CCn1cncn1 | > 50 |
| Cc1ncc([N+](=O)[O-])n1CCSC(=S)N1CCN(c2ncccn2)CC1 | > 50 |
| Cc1ncc([N+](=O)[O-])n1CCCl | > 50 |
| CC(=O)OCCn1c([N+](=O)[O-])cnc1C | > 50 |

The molecules below were run on HeLa (assay: Cytotoxicity against human HeLa cells at 200 ug/ml after 24 hrs by MTT assay). Settings: not given.
Format: cell-based
In short: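 HeLa cells seeded at 5.0 × 10⁴ per well in DMEM with 10% FCS, 24 h at 37 °C in 5% CO₂; medium replaced with fresh medium containing test dilutions, 10% DMSO vehicle in control wells. After a further 24 h, MTT added; formazan dissolved in DMSO, OD read at 540 nm. Mean ± SE of 3 estimations.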

| Structure (SMILES) | Activity |
| --- | --- |
| CS(=O)(=O)[O-].Cc1ncc([N+](=O)[O-])n1CC[n+]1ccccc1 | Non-toxic |
| Cc1ncc([N+](=O)[O-])n1CCn1ccnc1 | Non-toxic |
| C=CC(=O)OCCn1c([N+](=O)[O-])cnc1C | Non-toxic |
| Cc1ncc([N+](=O)[O-])n1CCOC(=O)CCn1nnc2ccccc21 | Non-toxic |
| Cc1ncc([N+](=O)[O-])n1CCOC(=O)CCn1cncn1 | Non-toxic |
| Cc1ncc([N+](=O)[O-])n1CCSC(=S)N1CCN(c2ncccn2)CC1 | Non-toxic |

The molecules below were run on Sporothrix schenckii (assay: Antifungal activity against Sporothrix schenckii after 48 hrs by broth microdilution technique). Settings: not given.
Format: functional
In short: as §1

| Structure (SMILES) | MIC [µg/mL] |
| --- | --- |
| CS(=O)(=O)[O-].Cc1ncc([N+](=O)[O-])n1CC[n+]1ccccc1 | > 50 |
| Cc1ncc([N+](=O)[O-])n1CCn1ccnc1 | 50 (≈ 226 µM) |
| C=CC(=O)OCCn1c([N+](=O)[O-])cnc1C | 50 (≈ 222 µM) |
| Cc1ncc([N+](=O)[O-])n1CCOC(=O)CCn1nnc2ccccc21 | > 50 |
| Cc1ncc([N+](=O)[O-])n1CCOC(=O)CCn1cncn1 | > 50 |
| Cc1ncc([N+](=O)[O-])n1CCSC(=S)N1CCN(c2ncccn2)CC1 | > 50 |
| Cc1ncc([N+](=O)[O-])n1CCCl | 50 (≈ 264 µM) |
| CC(=O)OCCn1c([N+](=O)[O-])cnc1C | > 50 |

These molecules were tested on Trichophyton mentagrophytes (assay: Antifungal activity against Trichophyton mentagrophytes after 48 hrs by broth microdilution technique). Settings: not given.
Format: functional
In short: as §1

| Structure (SMILES) | MIC [µg/mL] |
| --- | --- |
| CS(=O)(=O)[O-].Cc1ncc([N+](=O)[O-])n1CC[n+]1ccccc1 | > 50 |
| Cc1ncc([N+](=O)[O-])n1CCn1ccnc1 | > 50 |
| C=CC(=O)OCCn1c([N+](=O)[O-])cnc1C | 50 (≈ 222 µM) |
| Cc1ncc([N+](=O)[O-])n1CCOC(=O)CCn1nnc2ccccc21 | 50 (≈ 145 µM) |
| Cc1ncc([N+](=O)[O-])n1CCOC(=O)CCn1cncn1 | 50 (≈ 170 µM) |
| Cc1ncc([N+](=O)[O-])n1CCSC(=S)N1CCN(c2ncccn2)CC1 | 50 (≈ 127 µM) |
| Cc1ncc([N+](=O)[O-])n1CCCl | > 50 |
| CC(=O)OCCn1c([N+](=O)[O-])cnc1C | > 50 |

The molecules below were run on Trichomonas vaginalis (assay: Antitrichomonal activity against Trichomonas vaginalis after 48 hrs by trypan blue exclusion assay). Settings: not given.
Format: functional
In short: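 Trophozoites in TYM medium; stock solutions serially diluted in TYM to concentrations up to 0.1 mg/mL, DMSO/TYM as vehicle control. Parasites added, incubated anaerobically at 37 °C, viability checked by trypan blue exclusion under microscope (200×) from 3 to 48 h. MIC = lowest concentration with all cells dead at 48 h. Metronidazole reference; run three times.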

| Structure (SMILES) | MIC [µM] |
| --- | --- |
| CS(=O)(=O)[O-].Cc1ncc([N+](=O)[O-])n1CC[n+]1ccccc1 | 9.53 |
| Cc1ncc([N+](=O)[O-])n1CCn1ccnc1 | 14.1 (≈ 3.13 µg/mL) |
| C=CC(=O)OCCn1c([N+](=O)[O-])cnc1C | 42.2 (≈ 9.51 µg/mL) |
| Cc1ncc([N+](=O)[O-])n1CCOC(=O)CCn1nnc2ccccc21 | 27.6 (≈ 9.51 µg/mL) |
| Cc1ncc([N+](=O)[O-])n1CCOC(=O)CCn1cncn1 | 21.3 (≈ 6.26 µg/mL) |
| Cc1ncc([N+](=O)[O-])n1CCSC(=S)N1CCN(c2ncccn2)CC1 | 25.4 (≈ 10 µg/mL) |
| Cc1ncc([N+](=O)[O-])n1CCCl | 6.6 (≈ 1.25 µg/mL) |
| CC(=O)OCCn1c([N+](=O)[O-])cnc1C | 23.5 (≈ 5 µg/mL) |
